ChEMBL document CHEMBL1122484, “An analysis of 1-(2-chloroethyl)-1-nitrosourea activity at the cellular level” (J Med Chem, 1983)

Legend:
[1] = Alkylating activity was determined; assay type: ADME
[2] = Carbamoylating activity was determined; assay type: ADME
[3] = Pharmacokinetic parameter k2 was determined; assay type: ADME
Summary of the method: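 First-order rate constant for chemical conversion of the parent nitrosourea to its active alkylating intermediate. Measured in aqueous buffer or human serum at pH 7.4 and 37 °C.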

[4] = tested on: P388; experiment: Mean value for the exposure for P388 to the drug following a variety of treatment schedules at pH 7.4 and 37 degree; details: Mus musculus, read-out: ED50 (the source's name)
[5] = tested on: P388; experiment: Mean value for the exposure for P388 to the drug for a period of 60 min; assay type: functional; details: Mus musculus, P388, 1 h; read-out: ED50 (the source's name)
Summary of the method: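 P388 mouse leukemia cells in log-phase suspension culture (Fischer's medium, 10% horse serum) at 1 × 10^6 cells/mL, exposed at 37 °C, pH 7.4, to graded initial drug concentrations (ethanol/water vehicle, <0.1% ethanol) in duplicate tubes for the stated period. Cells then diluted to 6.6 × 10^4 cells/mL in fresh medium, grown 48 h, Coulter counted; ED50 = dose giving 50% decrease in cell number versus untreated.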

Compound | Alkylating activity [1] | Carbamoylating activity [2] | k2 [3] | EC50 [4] | EC50 [5]
O=NN(CCCl)C(=O)NC1CCC(=O)NC1=O (stereo not given) | 360 | 24 | 0.027 min⁻¹ | 6.5 µM | 8.1 µM
NC(=O)N(CCCl)N=O | 1000 | 20 | 0.53 min⁻¹ | 5.7 µM | 6 µM
O=NN(CCCl)C(=O)NCCCl [CARMUSTINE] | 260 | 70 | 0.014 min⁻¹ | 6.3 µM | 13.3 µM
O=NN(CCCl)C(=O)N[C@H]1C(O)O[C@H](CO)[C@@H](O)[C@@H]1O (stereo not given in full) [CHLOROZOTOCIN] | 450 | 2 | 0.033 min⁻¹ | 11.7 µM | 17 µM
O=NN(CCCl)C(=O)NC1CCCCC1 [LOMUSTINE] | 100 | 100 | 0.013 min⁻¹ | 6.7 µM | 13 µM
